An excerpt weighted towards active compounds, which were near 1.7% of everything screened.
Scp1 inh: Scp-1 (human) phosphatase inhibition | Q9GZU7 | AID 493091 | Recombinant Scp1, phosphopeptide, malachite green phosphate absorbance | inhibition, % at 20 µM | 340,000 tested, 0.88% active;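 active = inhibition above about 50% at 20 µM, limit read from the data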
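Assay system: SCP-1 catalytic fragment, aa 76-261 | Buffer or medium: Tris acetate buffer pH 5.5 with MgCl2 and Tween-20 | Compound: One concentration, 20 µM, with 1.0% DMSO | Also added: Phospho 17-mer peptide substrate | Signal: Absorbance at 630 nm | Incubation: 45 min enzyme reaction at room temperature | Measure: % inhibition of SCP-1 phosphate liberation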
LMPTP block: blocks human LMPTP phosphatase | P24666 | recombinant LMPTP-A, OMFP fluorogenic substrate, fluorescence intensity | inhibition, % at 20 µM | 360,000 tested, 0.22% active | AID 651560;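 active = compounds that cut the enzyme signal by at least half of the control window in the single-dose screen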
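Test system – LMPTP-A enzyme · Amount – LMPTP-A at 0.625 nM final in the reaction · Buffer or medium – Bis-Tris pH 6.0, DTT, detergent · Reagent – OMFP 400 µM · Doses – single 20 µM dose · Schedule – reaction 50 min, room temperature, dark · Detection – fluorescence intensity of OMFP turnover product · Evaluation – percent inhibition versus substrate-only and uninhibited controls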
SUMO1-SIM PPI: alters human SUMO1 binding to SIM partners; P63165; SUMO1 binding to a labelled peptide, TR-FRET, 1 h; inhibition, % at 20 µM; 360,000 tested, 0.33% active; in the data active = inhibition above about 37%
STEP block: STEP (human) phosphatase inhibition; P54829; recombinant STEP, OMFP fluorogenic substrate, fluorescence; inhibition, % at 20 µM; 360,000 tested, 0.25% active;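 active = inhibition at 20 µM, scaled per plate between control wells, above about 37%, limit read from the data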
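System: STEP (striatal-enriched tyrosine phosphatase) enzyme, cell-free; medium: Bis-Tris pH 6.0 buffer with DTT, detergent; dosing: 20 µM, 1% DMSO; times: reaction 20 min, ambient temperature; detection: fluorescence, 480/540 nm; read-out basis: normalized % inhibition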
DSG3 Ab inh: human desmoglein-3 autoantibody binding inhibition | DSG3-coupled beads, scFv-anti-DSG3-GFP binding, flow cytometry; active compounds read low | binding (percent of control), % at 10 µM | P32926 | 310,000 tested, 0.48% active;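 active = binding more than 3 SD below its plate's average and above zero; inconclusive = below that plate limit but binding exactly zero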;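 note: hits lower antibody fragment binding to DSG3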
Target sequence (P32926 whole entry, looked up, the tested form may be a part): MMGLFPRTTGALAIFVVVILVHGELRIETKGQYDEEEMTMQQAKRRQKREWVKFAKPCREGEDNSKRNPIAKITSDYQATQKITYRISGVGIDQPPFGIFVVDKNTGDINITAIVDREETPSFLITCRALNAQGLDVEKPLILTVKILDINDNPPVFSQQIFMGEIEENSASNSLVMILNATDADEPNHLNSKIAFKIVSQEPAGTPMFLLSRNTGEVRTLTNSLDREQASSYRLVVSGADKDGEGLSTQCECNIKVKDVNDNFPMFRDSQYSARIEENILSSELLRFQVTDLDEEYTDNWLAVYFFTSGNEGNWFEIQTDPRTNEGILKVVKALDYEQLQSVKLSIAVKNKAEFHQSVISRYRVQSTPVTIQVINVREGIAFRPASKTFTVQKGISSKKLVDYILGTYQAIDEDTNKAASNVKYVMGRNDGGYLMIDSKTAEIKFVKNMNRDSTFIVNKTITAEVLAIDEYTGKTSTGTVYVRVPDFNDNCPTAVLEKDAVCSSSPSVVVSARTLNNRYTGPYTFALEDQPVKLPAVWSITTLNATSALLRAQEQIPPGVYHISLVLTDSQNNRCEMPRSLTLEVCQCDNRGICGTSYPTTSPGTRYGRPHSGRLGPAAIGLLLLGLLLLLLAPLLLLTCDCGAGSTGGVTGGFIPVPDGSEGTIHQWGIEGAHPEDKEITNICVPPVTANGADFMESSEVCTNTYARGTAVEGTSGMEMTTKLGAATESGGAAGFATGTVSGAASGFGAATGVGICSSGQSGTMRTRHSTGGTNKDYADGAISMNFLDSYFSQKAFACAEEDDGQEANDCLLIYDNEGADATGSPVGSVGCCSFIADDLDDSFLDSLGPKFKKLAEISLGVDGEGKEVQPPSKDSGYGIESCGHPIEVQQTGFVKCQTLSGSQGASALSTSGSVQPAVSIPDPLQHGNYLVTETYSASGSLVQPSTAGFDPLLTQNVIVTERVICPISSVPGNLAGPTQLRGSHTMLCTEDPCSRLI
Scp1 confirm: confirmation of human Scp-1 phosphatase inhibitors. recombinant SCP-1 catalytic domain, phosphate release, malachite green absorbance. AID 540281. inhibition, % at 20 µM. shares compounds with Scp1 inh. 2,500 tested, 61% active
MG interference: interferes with malachite green readout, flagging false Scp-1 hits | shares compounds with Scp1 inh | Colorimetric interference counterscreen, malachite green absorbance 630 nm | apparent inhibition (interference), % at 20 µM | 2,500 tested, under 10 active | AID 540313;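 note: compounds added after enzyme reaction finished so only phosphate colour detection is probed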
Scp-1 Tm shift: Scp-1 (human) binding by thermal shift | 1,500 tested, 25% active | shares compounds with Scp1 inh | thermal shift relative to vanadate control, % at 40 µM | Recombinant SCP1, Sypro Orange thermal shift Tm | AID 540329;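 active = substances whose mean melting-temperature shift, as a percentage of the reference inhibitor's shift, reaches about 5.3%, limit read from the data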
Large screens that a line does not name were inactive (follow-up assays come after a bar, where shown); ! = not active in a repeat.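 Rule for the calls, unless noted: active = inhibition of at least 30% at 20 µM; inactive = the rest.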

C/C(=N\NC(=O)c1cc(-c2cccc([N+](=O)[O-])c2)n[nH]1)c1ccccc1O	Scp1 inh 96, STEP block 97 | Scp1 confirm 85 | MG interference inactive | Scp-1 Tm shift 6.3
Cc1ccccc1-c1nnn(Cc2ccc(F)cc2Cl)n1	none
Cc1cccc(C(=O)N=c2c(C#N)cc3c(=O)n4cccc(C)c4nc3n2Cc2ccco2)c1	Scp1 inh 84.7!, SUMO1-SIM PPI 51.0! | Scp1 confirm 45.9 | MG interference inactive | Scp-1 Tm shift 14.7
Oc1ccc(C=Nc2ccc(N3CCOCC3)cc2)c(O)c1	Scp1 inh 52 (no result: DSG3 Ab inh) | Scp1 confirm 45 | MG interference inactive | Scp-1 Tm shift inactive
C=CCN1C=CC(=O)CC1	none (no result: DSG3 Ab inh)
Cc1ccc(NC(=O)c2ccc3nc[nH]c3c2)nc1	Scp1 inh 57 (no result: DSG3 Ab inh) | Scp1 confirm 44 | MG interference inactive | Scp-1 Tm shift inactive
C/C(N)=C(/C#N)C(=O)CSc1nc2ccccc2[nH]1	Scp1 inh 69 | Scp1 confirm 51 | MG interference inactive | Scp-1 Tm shift inactive
N#Cc1cc(Cl)c(N2CCOCC2)cc1C#N	none
O=C(Cn1ncc(Cl)c(Cl)c1=O)Nc1ccc2c(c1)OCO2	none
O=C(CCCn1cc([N+](=O)[O-])cn1)NC1CCCCCC1	none
COc1ccc([C@@H]2CC=C(C(=O)O)[C@H](c3ccccc3F)N2S(=O)(=O)c2ccccc2C)cc1	none
NC(=O)c1cc(S(=O)(=O)NCCCc2ccccc2)cs1	none
CC(C)Oc1ccc(CNS(=O)(=O)c2csc(C(N)=O)c2)cc1	none | Scp1 confirm inactive | MG interference inactive
Cc1ccc(S(=O)(=O)N(C)C)cc1NC(=O)COC(=O)c1sc2cc(Cl)ccc2c1Cl	none
CCCCN(C)CCCNC(=O)c1cc(=O)[nH]c2ccc(S(=O)(=O)N3CCCCC3C)cc12 (stereo not given)	none
Oc1c(Br)cc(/C=N/n2c(-c3ccccc3)n[nH]c2=S)cc1Br	Scp1 inh 56.0 | Scp1 confirm 79.5 | MG interference inactive | Scp-1 Tm shift 9.1
Cc1c(OC(=O)c2ccc([N+](=O)[O-])cc2)c2c(c[n+]1C)COC(C)(C)OC2	Scp1 inh 67 | Scp1 confirm 79 | MG interference inactive | Scp-1 Tm shift inactive
CC1CCCC12NC(=O)NC2=O (stereo not given)	none (no result: DSG3 Ab inh)
Cc1cccn2c(=O)c3cc(C#N)c(=NC(=O)c4ccccc4)n(Cc4ccco4)c3nc12	Scp1 inh 87.2 | Scp1 confirm inactive | MG interference inactive
Cc1ccccc1Nc1nnc(SCC(=O)NC(=O)NCc2ccco2)s1	Scp1 inh 84, DSG3 Ab inh inconclusive | Scp1 confirm 61 | MG interference inactive | Scp-1 Tm shift inactive
COC(=O)CSc1nc(SC)nc2c1sc1nc(-c3ccco3)c3c(c12)CC(C)(C)OC3	none
CCOC(=O)c1cc2c(=O)n3cccc(C)c3nc2n(Cc2ccco2)c1=NC(=O)c1cccnc1	Scp1 inh 52.0 | Scp1 confirm 43.7 | MG interference inactive | Scp-1 Tm shift 6.9
COc1ccc(S(=O)(=O)/N=C2\C=C(Nc3ccc(O)cc3)C(=O)c3ccccc32)cc1	none
COc1ccc(-c2ccc3c(=O)cc(-c4ccsc4)oc3c2)cn1	none
O=C(CSc1nnc(CNC(=O)c2c(F)cccc2F)o1)NCC1CCCO1 (stereo not given)	none
O=[N+]([O-])c1ccc2nc(-c3ccccc3)n(OCc3ccc(Cl)cc3)c2c1	Scp1 inh 58.8 | Scp1 confirm 51.0 | MG interference inactive | Scp-1 Tm shift 6.2
N#CCCN(C(=O)CN1CCN(S(=O)(=O)c2ccc(Cl)s2)CC1)c1ccc(F)cc1	none
Cc1ccc(C(=O)NN2CC(O)=C(c3nc(-c4cccc([N+](=O)[O-])c4)cs3)C2=N)cc1	Scp1 inh 75 | Scp1 confirm 43 | MG interference inactive | Scp-1 Tm shift 6.1
Cc1ccc(S(=O)(=O)N2Cc3ccccc3CC2C(=O)Nc2ccc3c(c2)OCO3)cc1 (stereo not given)	Scp1 inh 70.0 | Scp1 confirm 56.6 | MG interference inactive | Scp-1 Tm shift inactive
CCN(CC(=O)NC1CCCCC1)S(=O)(=O)c1ccc(Cl)cc1	Scp1 inh 63.5 | Scp1 confirm inactive | MG interference inactive
Nn1c(SCC(=O)NC(=O)NCc2ccco2)nnc1-c1ccc(OC(F)F)cc1	Scp1 inh 63 | Scp1 confirm 54 | MG interference inactive | Scp-1 Tm shift inactive
CC(C)CCC[C@](C)(O)c1ccc(C(=O)O)cc1O	none (no result: Scp1 inh, STEP block, DSG3 Ab inh)
COCCN1C(=O)C(=O)/C(=C(/O)c2cccc(OC)c2)C1c1ccco1 (stereo not given)	Scp1 inh 57, DSG3 Ab inh inconclusive | Scp1 confirm 56 | MG interference inactive | Scp-1 Tm shift inactive
O=C(O)CC1Sc2ccccc2NC1=O (stereo not given)	none
O=C(O)C1C2C=CC(C2)C1C(=O)Nc1ccccc1Br (stereo not given)	Scp1 inh 69.1, STEP block 43.5 | Scp1 confirm 57.7 | MG interference inactive | Scp-1 Tm shift inactive
Cn1c(Br)nc2c1c(=O)n(Cc1ccccc1)c(=O)n2C	none
Cc1ccccc1-n1c(C)nnc1SCC(=O)N1CCc2ccccc2C1	none
O=C1CCCC2=C1C(c1ccc(Br)cc1)c1c([nH]c(=S)[nH]c1=O)N2 (stereo not given)	none
CCOc1ccc(C(=O)c2cc3ccc(O)cc3oc2=O)cc1	none
CN(C)c1ccc(CNS(=O)(=O)c2csc(C(N)=O)c2)cc1	none | Scp1 confirm inactive | MG interference inactive
NS(=O)(=O)c1ccc(NC(=S)NC2CC2)cc1	none
CSc1ccc(/C=N/NC(=O)c2ccc(C)c(C)c2)cc1	Scp1 inh 83 | Scp1 confirm 59 | MG interference inactive | Scp-1 Tm shift inactive
CCC(C)N(C(=O)COC(=O)c1nc2nc(C)cc(C)n2n1)C1CCS(=O)(=O)C1 (stereo not given)	none
O=C(CSc1nnc(Nc2ccccc2F)s1)NCc1ccco1	Scp1 inh 83 | Scp1 confirm 63 | MG interference inactive | Scp-1 Tm shift inactive

Assay outcomes: PubChem, several laboratories
